Measurements gathered from unrelated publications.
Lines come from different studies, so protocols differ.
Target: RAC-beta serine/threonine-protein kinase (AKT2, Homo sapiens, UniProt P31751)

SMILES | assay | conditions | endpoint | result
C#Cc1cnc(Nc2ccnc(CO)c2)nc1Nc1ccccc1S(C)(=O)=NC#N (stereo not shown) | cell-free assay | 1 µM | remaining signal | 100%
CC#CC(=O)N1CCC[C@H]1c1nc(-c2ccc(C(=O)Nc3ccccn3)cc2)c2c(N)nccn12 | enzyme activity, inhibitor | 1 µM | inhibition | 0%
Cc1cc(-c2ccnc3[nH]cc(F)c23)cc(F)c1[C@@]1(O)[C@H](C)CN(C2CCS(=O)(=O)CC2)C[C@@H]1C | enzyme activity, inhibitor | 15 nM | remaining activity | 93%
COc1ccc2oc(-c3ccc4nc(N)oc4c3)c/c(=N\c3ccccc3NC(=O)CCN)c2c1 | binding | 1 µM | remaining binding | 93%
C[C@H]1CC[C@H](n2c3cnccc3c3cnc(Nc4ccc5c(n4)CCN(C(=O)CO)C5)nc32)CC1 | cell-free assay | 1 µM | remaining signal | 100%
CCCCC(=O)Nc1ccc(-c2ccc3ncn(CCC)c(=O)c3c2)cn1 | binding, competition with immobilised ligand | 0.5 µM | remaining binding | 100%
N#Cc1ccc(NC(=O)Nc2ccccc2)cc1 | cell-free assay, competition with immobilised ligand | 25 µM | remaining binding | 92%
C1=C/COCc2cc(ccc2OCCN2CCCC2)Nc2nccc(n2)-c2cccc(c2)COC/1 | binding | 0.1 µM | remaining binding | 100%
C=CC(=O)N1CCC([C@@H]2CCNc3c(C(N)=O)c(-c4ccc(Oc5ccccc5)cc4)nn32)CC1 | enzyme activity, inhibitor | 1 µM | inhibition | 1%
CN1CCN(C(=O)c2ccc(NC(=O)Nc3ccc(N(C)c4ccnc(Nc5ccc(CS(C)(=O)=O)cc5)n4)cc3)cc2)CC1 | binding | 1 µM | remaining binding | 100%
